Key:
[1] = tested on: PfMDR1 mutant lines versus parental ABS parasites (Dd2-B2, FCB); assay: Drug susceptibility profiling of HHQ-resistant lines in ABS parasites; assay type: cell-based, Plasmodium falciparum; conditions: for susceptibility in GNF-Pf-5668-3C4D2 compared to PfMDR1^edF1072L: i.e. higher IC50 values
[2] = tested on: P. berghei ANKA MRA868 GAMs, Anopheles stephensi mosquitoes; assay: In vivo transmission-blocking effect; set-up: species or system P. berghei in CD-1 mice; conditions: mice given two doses 12 h apart: 100 mg/kg GNF compounds, 30 mg/kg DHA
[3] = tested on: NF54^Pfs16 early-stage GAMs; assay: Luciferase-based early-stage gametocyte inhibition assay; assay type: cell-based, Plasmodium falciparum; conditions: in words
Procedure, shortened: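 Gametocytes on day 1 of gametocytogenesis were set at 10% parasitemia and 0.5% Hct. They were kept in medium with 50 mM N-acetyl-D-glucosamine, refreshed daily. Compound was added at 0.4% DMSO final. Controls were DMSO (0% inhibition) and 5 μM puromycin (100% inhibition). After 72 h at 37°C in 5% O₂/5% CO₂/90% N₂, Steadylite was added, followed by 60 min lysis at room temperature and a luminescence read. Potency used serial dilutions up to 40 μM, three per log, on two independent occasions.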

[4] = tested on: NF54^Pfs16 late-stage GAMs; assay: Image-based late-stage gametocyte inhibition assay; assay type: cell-based, Plasmodium falciparum; conditions: in words
Procedure, shortened: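 Day-8 stage IV gametocytes were MACS-purified and set at 10% parasitemia and 0.1% Hct, with 0.4% DMSO final. They were incubated 72 h at 37°C in 5% O₂/5% CO₂/90% N₂, then stained overnight with MitoTracker Red CM-H₂XRos. Confocal imaging counted viable mature gametocytes per imaged area; 5 μM puromycin was the control. Screening used 2 μM in triplicate. Potency used serial dilutions up to 40 μM, three per log, on two independent occasions.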

[5] = tested on: 3D7 (drug-sensitive) ABS parasites; assay: Imaging-based asexual blood stage high-throughput assay; assay type: cell-based, Plasmodium falciparum; conditions: read-out: ABS IC50; drug-sensitive 3D7, 72 h
Procedure, shortened: (§1)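 Sorbitol-synchronized parasites were seeded at 2% parasitemia and 0.3% Hct and exposed to test compound for 72 h at 37°C in 5% O₂/5% CO₂/90% N₂. Cells were then permeabilized with 0.01% Triton X-100, 0.001% saponin and 5 mM EDTA, and stained with 0.5 μg/mL DAPI for at least 6 h at room temperature in the dark. Confocal imaging used 405 nm excitation. Parasites were counted from spot size and intensity. Two independent cultures.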

[6] = tested on: Dd2 (multidrug-resistant) ABS parasites; assay: Imaging-based asexual blood stage high-throughput assay; assay type: cell-based, Plasmodium falciparum; conditions: read-out: ABS IC50; multidrug-resistant Dd2, 72 h
[7] = tested on: NITD609-R^Dd2 clone #2 (PfATP4 mutant line); assay: Imaging-based asexual blood stage high-throughput assay; assay type: cell-based, Plasmodium falciparum; conditions: read-out: ABS IC50, 72 h
Procedure, shortened: as §1

[8] = tested on: HEK293 human embryonic kidney cell line; assay: HEK293 cytotoxicity; assay type: cell-based; conditions: at 40 μM, 72 h
Procedure, shortened: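 Cells were grown in DMEM with 10% fetal calf serum and seeded at 2,000 cells/well, then left overnight at 37°C in 5% CO₂ to adhere. Test compound was added as a serial dilution with a maximum of 40 μM, at 0.4% DMSO final, for 72 h. Medium was then replaced with serum-free DMEM containing 44 μM resazurin for 4–6 h. Fluorescence was read at 530/595 nm. Two biological replicates.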

[9] = tested on: male gametes from stage V GAMs; assay: Dual gamete formation assay, male gamete formation; assay type: cell-based, Plasmodium falciparum; conditions: in words
[10] = tested on: female gametes from stage V GAMs; assay: Dual gamete formation assay, female gamete formation; assay type: cell-based, Plasmodium falciparum; conditions: in words
[11] = tested on: compound-exposed Pf GAMs in Anopheles stephensi mosquitoes; assay: Membrane-feeding assay with A. stephensi mosquitoes; assay type: in vivo, Plasmodium falciparum; conditions: for reduction in oocyst density per infected mosquito midgut: GAMs pre-treated at 3x late-stage IC50; for reduction in infection prevalence (percentage of infected mosquitoes): GAMs pre-treated at 3x late-stage IC50, 3 days, then 4 days without compound
Procedure, shortened: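 Day-12 gametocytes were treated 3 days at 1x or 3x their late-stage IC50, with compound refreshed daily, then held 4 days without compound. Controls were 0.25% DMSO and methylene blue at 3x. Stage V cultures (50% Hct, 0.01–0.16% parasitemia) were membrane-fed for 30 min to A. stephensi, kept at 26°C and 78% RH. Midguts were dissected on day 7–8, stained with mercurochrome and oocysts counted blind. Prevalence is the percentage of mosquitoes with at least one oocyst.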

male GAM exflagellation = assay: Male GAM exflagellation of GAM cultures used for membrane feeding; assay type: cell-based, Plasmodium falciparum; conditions: GAM cultures exposed at 3x late-stage IC50
[12] = tested on: cultured P. berghei liver-stage parasites; conditions: cited from earlier work
[13] = tested on: P. berghei ANKA MRA868 ABS parasites; assay: 4-day Peters test; assay type: in vivo, P. berghei in CD-1 mice; conditions: 4 doses, 96 h post infection
Procedure, shortened: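 Female CD-1 mice (5 weeks old, 22–25 g; four per group) were infected intraperitoneally with 1x10⁶ parasites. The test compound was given intraperitoneally at 2, 24, 48 and 72 h after infection, in 20% DMSO in water. Controls were solvent only and DHA at 30 mg/kg. Parasitemia was read by microscopy at 96 h. Groups were randomized and blinded. The 100 mg/kg groups were tested once.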

Dd2-B2 parasites = assay: Heme fractionation assay; assay type: cell-based, Plasmodium falciparum; conditions: for heme fractionation effect compared to untreated controls: 0.1 to 2′ IC50
[14] = tested on: PfMDR1^selY290F parasites; assay: Heme fractionation assay; assay type: cell-based, Plasmodium falciparum; conditions: MQ with increasing concentrations; LMF at 1–2′ IC50
Procedure, shortened: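 Early ring-stage, sorbitol-synchronized parasites were exposed to test compound at 0.1, 0.25, 0.5, 1 and 2x the ABS IC50. Heme species were fractionated and normalized to the number of cells analyzed, counted by flow cytometry of an aliquot. Significance was tested by two-tailed t-tests.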

Dd2-B2 late rings = assay: Hb endocytosis by Western blot; assay type: cell-based, Plasmodium falciparum; conditions: 5′ the IC50 for 5 h, normalized to DMSO control
Procedure, shortened: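 Sorbitol-synchronized parasites were exposed to test compound at 5x IC50 for 5 h, starting at the late ring stage. Lysates were blotted to nitrocellulose and probed overnight at 4°C with rabbit anti-human Hb (1:5,000) and anti-β-actin (1:2,000). Detection was by ECL. Hb band intensities were normalized to β-actin and compared with untreated controls. Repeated on 3–4 independent occasions.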

[15] = PfMDR1^selY290F (GNF-Pf-5660-2B6H1)

With `CCN(CC)CCCC(C)Nc1ccnc2cc(Cl)ccc12` (stereo not shown) [CQ, chloroquine] the changes in susceptibility ([1]; all three lines: PfMDR1^edF1072L, PfMDR1^edS1075I, PfMDR1^selY290F) was “no changes”.
For `C[C@H]1[C@@H](O)O[C@@H]2O[C@@]3(C)CC[C@H]4[C@H](C)CC[C@@H]1[C@@]24OO3` [DHA, dihydroartemisinin, reference compound], the “reduction in oocyst burden” value [2] was 75%, the “reduction in the number of infected mosquitoes” value [2] was 65% and the “fold increased susceptibility versus Dd2-B2” value ([1]; all three mutations (F1072L, S1075I, Y290F)) was ~ 1.6 fold.
In the case of `CC(C)(C)c1ccc(O)c(CNC2CCCCC2)c1` [GNF-Pf-5310], the early-stage gametocytocidal activity [3] is reported as “potent”, the late-stage gametocytocidal activity [4] is reported as “potent” and the IC50 [5] is reported as under 25 nM. For the same compound, the IC50 [6] was under 25 nM, the IC50 [7] was under 25 nM and the “inhibition of HEK293 cells” value [8] was under 50%. For the same compound, the “activity on male gametes / exflagellation” value [9] was “no activity”, the “activity on female gamete formation” value [10] was “no activity” and the “reduction in oocyst density per infected mosquito midgut” value [11] was 73%. The “reduction in infection prevalence (percentage of infected mosquitoes)” value [11] was “no reduction” and the “reduction in male GAM exflagellation rates” value (male GAM exflagellation) was “no effect”.
For `COc1ccc(C2CC(=O)C3=C(C2)NC(C)=C(C(=O)OC(C)C)C3c2ccccc2C)cc1OC` (stereo not shown) [GNF-Pf-5640], the early-stage gametocytocidal activity [3] was “potent”, the late-stage gametocytocidal activity [4] was “potent” and the IC50 [5] was under 25 nM. The IC50 [6] was under 25 nM, the IC50 [7] was under 25 nM and the “inhibition of HEK293 cells” value [8] was under 50%. For the same compound, the “fold increase in IC50 compared to parental Dd2-B2” value (shortened to “fold increase in IC50”) ([1]; GNF-Pf-5640-selected clone 2C4C3, PfMDR1 S1075I) was 77 fold, the “fold increase in IC50” value ([1]; GNF-Pf-5640-selected clone 3H9C7, PfMDR1 Y290F) was 79 fold and the “activity against liver-stage parasites” value [12] was “inactive”.
For `CCCOC(=O)C1=C(C)NC2=C(C(=O)CC(c3ccc(OC)c(OC)c3)C2)C1c1ccccc1F` (stereo not shown) [GNF-Pf-5668], the early-stage gametocytocidal activity [3] was “potent”, the late-stage gametocytocidal activity [4] was “potent” and the IC50 [5] was under 25 nM. The IC50 [6] was under 25 nM, the IC50 [7] was under 25 nM and the “inhibition of HEK293 cells” value [8] was under 50%. For the same compound, the “reduction in oocyst density per infected mosquito midgut” value [11] was 95–99%, the “reduction in infection prevalence (percentage of infected mosquitoes)” value [11] was 57% and the “reduction in male GAM exflagellation rates” value (male GAM exflagellation) was 70%. For the same compound, the “reduction of parasitemia compared to vehicle-treated mice” value ([13]; 70 mg/kg intraperitoneal) was 43%, the “reduction of parasitemia compared to vehicle-treated mice” value ([13]; 100 mg/kg intraperitoneal) was 91% and the “reduction in oocyst burden” value [2] was “No effect”. The “reduction in the number of infected mosquitoes” value [2] was “No effect”, the “fold increase in IC50” value ([1]; GNF-Pf-5668-selected clone 3C4D2, PfMDR1 F1072L (AB 67%)) was 37 fold and the “activity against liver-stage parasites” value [12] was “inactive”.
In the case of `CCCCN(CCCC)CC(O)c1cc(Cl)cc2c1-c1ccc(Cl)cc1/C2=C/c1ccc(Cl)cc1` (stereo not shown) [LMF, Lumefantrine], the “fold higher susceptibility versus Dd2-B2” value ([1]; PfMDR1^edF1072L) is reported as 3.1 fold, the “fold increased susceptibility versus Dd2-B2” value ([1]; PfMDR1^edS1075I) is reported as “unchanged” and the “fold higher susceptibility versus Dd2-B2” value [1, 15] is reported as 1.9 fold. For the same compound, the “susceptibility in GNF-Pf-5668-3C4D2 compared to PfMDR1^edF1072L” value [1] was “decreased susceptibility”, the “heme fractionation effect compared to untreated controls” value (Dd2-B2 parasites) was “little or no effect” and the “Hz and total heme iron levels” value [14] was “reduction”. The “reduction of Hb levels within parasites” value (Dd2-B2 late rings) was “no significant changes”.
With `OC(c1cc(C(F)(F)F)nc2c(C(F)(F)F)cccc12)C1CCCCN1` (stereo not shown) [MQ, mefloquine] the “fold increased susceptibility compared to wild-type Dd2-B2” value ([1]; GNF-Pf-5668-3C4D2 line (four pfmdr1 copies + F1072L (AB 69%))) was 1.4 fold, the “fold higher susceptibility versus Dd2-B2” value ([1]; PfMDR1^edF1072L) was 3.6 fold and the “fold increased susceptibility versus Dd2-B2” value ([1]; PfMDR1^edS1075I) was 1.4 fold. The “fold higher susceptibility versus Dd2-B2” value [1, 15] was 2.0 fold, the “susceptibility in GNF-Pf-5668-3C4D2 compared to PfMDR1^edF1072L” value [1] was “decreased susceptibility” and the “heme fractionation effect compared to untreated controls” value (Dd2-B2 parasites) was “little or no effect”. The “fold decrease in Hz levels” value (Dd2-B2 parasites; 2′ the IC50) was 1.6 fold, the “Hz and total heme iron levels” value [14] was “reductions” and the “reduction of Hb levels within parasites” value (Dd2-B2 late rings) was “no significant changes”.

From article PMC5708124 (Nature microbiology, 2017)
